{"data": "Measured values gathered from unrelated publications", "cell line": "NCI-H322M", "read-out": "cell growth or viability", "note": "Each line is one published result; the experiments were not run side by side."}
{"SMILES": "COc1cccc(Oc2ccccc2NC(=O)CNC(=O)c2cccc3ccccc23)c1", "test": "SRB", "setting": "48 h", "measurement": "GI50", "result": "1.29 µM"}
{"SMILES": "CCc1n(Cc2ccc3ccccc3n2)cc[n+]1Cc1ccc2ccccc2c1", "test": "SRB", "measurement": "TGI", "result": "13.8 µM"}
{"SMILES": "O=C1NC(=NCc2cccs2)S/C1=C\\c1ccc2ncccc2c1", "measurement": "IC50", "result": "> 10 µM"}
{"SMILES": "c1ccc2cc(Cn3cc[n+](Cc4ccc5ccccc5c4)c3)ccc2c1", "test": "SRB", "measurement": "TGI", "result": "21.3 µM"}
{"SMILES": "O=C1NCCc2[nH]c(-c3ccncc3)cc21", "measurement": "IC50", "result": "> 10 µM"}
{"SMILES": "COc1cc(-c2ccc(-c3ccc(C(=N)N)nc3)s2)cc(OC)c1OC", "test": "SRB", "measurement": "GI50", "result": "3.23 µM"}
{"SMILES": "S=C([S][Au-][P+](CCCCCC[P+]([Au-][S]C(=S)n1cccn1)(c1ccccc1)c1ccccc1)(c1ccccc1)c1ccccc1)n1cccn1", "test": "SRB", "measurement": "GI50", "result": "0.417 µM"}
{"SMILES": "COc1ccc(C(=O)/C=C/c2cccnc2)cc1S(N)(=O)=O", "test": "SRB", "setting": "48 h", "measurement": "GI50", "result": "12.3 µM"}
{"SMILES": "CCc1n(Cc2ccc3ccccc3n2)cc[n+]1Cc1ccc2ccccc2n1", "test": "SRB", "measurement": "TGI", "result": "41.9 µM"}
{"SMILES": "COc1ccc(-c2ccc(-c3ccc(C(=N)N)nc3)s2)cc1", "test": "SRB", "measurement": "GI50", "result": "1.59 µM"}
{"SMILES": "COc1ccc(C(=O)/C=C/c2cc3c(cc2Br)OCO3)cc1S(N)(=O)=O", "test": "SRB", "setting": "48 h", "measurement": "GI50", "result": "3.8 µM"}
{"SMILES": "Cc1cc(C)n(C(=S)[S][Au][PH](CCCCCC[PH]([Au][S]C(=S)n2nc(C)cc2C)(c2ccccc2)c2ccccc2)(c2ccccc2)c2ccccc2)n1", "test": "SRB", "measurement": "GI50", "result": "0.423 µM"}
